The record followed here is ChEMBL document CHEMBL3526127, “Absorption, elimination, and metabolism of CS-1036, a novel α-amylase inhibitor in rats and monkeys, and the relationship between gastrointestinal distribution and suppression of glucose absorption” (Drug Metab Dispos, 2013).

The nature of series [1]: Drug level in anaerobic culture broth of F344 rat cecal content treated with [14C]CS-1036 at 63.5 uCi/ml after 24 hrs at 35 degC by LC-MS/MS method. Format: ADME. The following applies: in vitro.
Series [2] is described as follows: Drug metabolism in anaerobic culture broth of F344 rat cecal content assessed as N-acetyl [14C]CS-1036 formation at 63.5 uCi/ml after 24 hrs at 35 degC by LC-MS/MS method. Format: ADME.
Another series has as its system Stomach. The series can be described thus: Drug distribution in stomach of F344 rat treated with [14C]CS-1036 at 1 mg/kg, po administered as single dose after 2 to 8 hrs by scintillation counting method. The following applies: in vivo. Also noted: dose 1 mg/kg, route oral. Format: ADME, organism-based.
Series [3] can be described thus: Drug level in anaerobic culture broth of monkey feces derived anaerobic culture broth treated with [14C]CS-1036 at 63.5 uCi/ml after 24 hrs at 35 degC by LC-MS/MS method. The following applies: cynomolgus monkey, in vivo.
Series [4] is described as follows: Drug excretion in feces of cynomolgus monkey treated with [14C]CS-1036 at 3 mg/kg, po administered as single dose after 48 hrs by scintillation counting method. The following applies: in vivo.
The nature of series [5]: Drug level in feces of F344 rat treated with [14C]CS-1036 by LC-MS/MS method. Format: ADME, tissue-based. The following applies: in vivo.
A short description of series [6]: Drug distribution in cecum of F344 rat treated with [14C]CS-1036 at 1 mg/kg, po administered as single dose after 6 to 8 hrs by scintillation counting method. Format: ADME, organism-based, Caecum. Also noted: dose 1 mg/kg, route oral. The following applies: in vivo.
Another series relates to Intestine. The series can be described thus: Drug distribution in intestine of F344 rat treated with [14C]CS-1036 at 1 mg/kg, po administered as single dose after 2 to 8 hrs by scintillation counting method. In kind it is ADME, organism-based. Also noted: dose 1 mg/kg, route oral. The following applies: in vivo.
The nature of series [7]: Drug level in anaerobic culture broth of human feces derived anaerobic culture broth treated with [14C]CS-1036 at 63.5 uCi/ml after 24 hrs at 35 degC by LC-MS/MS method. Format: ADME, tissue-based.
Series [8] in a line: Drug excretion in urine of cynomolgus monkey treated with [14C]CS-1036 at 3 mg/kg, po administered as single dose after 48 hrs by scintillation counting method. The following applies: in vivo.
The nature of series [9]: Oral bioavailability in rat at 10 mg/kg. Format: ADME, organism-based. The following applies: in vivo.
Series [10] can be described thus: Drug level in urine of po dosed monkey treated with [14C]CS-1036 by LC-MS/MS method. The following applies: cynomolgus monkey, in vivo.
The nature of series [11]: Drug distribution in cecum of F344 rat treated with [14C]CS-1036 at 1 mg/kg, po administered as single dose by scintillation counting method. The following applies: in vivo, TDE = time-dependent effect. Also noted: dose 1 mg/kg, route oral. In kind it is ADME, organism-based, Caecum. Put shortly:
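[14C]-labelled drug (1 mg/kg, 42.4 µCi/kg) was given orally to fasted F344 rats (148–168 g, n = 3). Contents of stomach, duodenum+jejunum, ileum and cecum were washed out with water at 0.5–8 h, homogenized, solubilized and counted by liquid scintillation. Results are % of dose, mean ± S.D.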

For series [12], the system named is Rattus norvegicus. The series can be described thus: Drug level in F344 rat treated with 0.3 mg/kg, po CS-1036 administered as single dose assessed as ratio of molar based AUClast by LC-MS/MS method relative to CS-1036. Format: ADME, organism-based. Also noted: dose 0.3 mg/kg, route oral. The following applies: in vivo.
In series [13] the test system is Rattus norvegicus. The series can be described thus: Drug level in F344 rat treated with 10 mg/kg, po CS-1036 administered as single dose assessed as ratio of molar based AUClast by LC-MS/MS method relative to CS-1036. Format: ADME, organism-based. Also noted: dose 10 mg/kg, route oral. The following applies: in vivo.
Series [14] is described as follows: Drug level in urine of F344 rat treated with [14C]CS-1036 by LC-MS/MS method. In kind it is ADME, tissue-based. The following applies: in vivo.
Series [15] relates to Rattus norvegicus. The series can be described thus: Drug level in F344 rat treated with 3 mg/kg, iv CS-1036 administered as single dose assessed as ratio of molar based AUClast by LC-MS/MS method relative to CS-1036. Format: ADME, organism-based. Also noted: dose 3 mg/kg, route intravenous. The following applies: in vivo.
Series [16] has as its system Cynomolgus monkey. The series can be described thus: Drug level in cynomolgus monkey treated with 10 mg/kg, po CS-1036 administered as single dose assessed as ratio of molar based AUClast by LC-MS/MS method relative to CS-1036. In kind it is ADME, organism-based, Macaca fascicularis. Also noted: dose 10 mg/kg, route oral. The following applies: in vivo.
Series [17] deals with Cynomolgus monkey. The series can be described thus: Drug level in cynomolgus monkey treated with 3 mg/kg, po CS-1036 administered as single dose assessed as ratio of molar based AUClast by LC-MS/MS method relative to CS-1036. Also noted: dose 3 mg/kg, route oral. In kind it is ADME, organism-based, Macaca fascicularis. The following applies: in vivo.
Series [18] can be described thus: Drug excretion in urine of F344 rat treated with [14C]CS-1036 at 1 mg/kg, po administered as single dose after 24 hrs by scintillation counting method. In kind it is ADME, organism-based. Also noted: dose 1 mg/kg, route oral. The following applies: in vivo.
Series [19] is described as follows: Drug level in urine of po dosed F344 rat treated with [14C]CS-1036 by LC-MS/MS method. Format: ADME, organism-based. The following applies: in vivo.
Series [20] deals with Cynomolgus monkey. The series can be described thus: Drug level in cynomolgus monkey treated with 1 mg/kg, po CS-1036 administered as single dose assessed as ratio of molar based AUClast by LC-MS/MS method relative to CS-1036. Format: ADME, organism-based, Macaca fascicularis. The following applies: in vivo. Also noted: dose 1 mg/kg, route oral.
Series [21] has as its system Rattus norvegicus. The series can be described thus: Drug level in F344 rat treated with 1 mg/kg, po CS-1036 administered as single dose assessed as ratio of molar based AUClast by LC-MS/MS method relative to CS-1036. Format: ADME, organism-based. Also noted: dose 1 mg/kg, route oral. The following applies: in vivo.
For series [22], the system named is Rattus norvegicus. The series can be described thus: Drug level in F344 rat treated with 3 mg/kg, po CS-1036 administered as single dose assessed as ratio of molar based AUClast by LC-MS/MS method relative to CS-1036. Also noted: dose 3 mg/kg, route oral. Format: ADME, organism-based. The following applies: in vivo.
Series [23] can be described thus: Drug distribution in cecum of F344 rat treated with [14C]CS-1036 at 1 mg/kg, po administered as single dose after 8 hrs by scintillation counting method. In kind it is ADME, organism-based, Caecum. Also noted: dose 1 mg/kg, route oral. The following applies: in vivo.
The next series is filed under the species Mus musculus. The series can be described thus: Inhibition of glycogen phosphorylase in ob/ob mouse. In kind it is functional, organism-based.
A short description of series [24]: Cmax in rat at 10 mg/kg, po. In kind it is ADME, organism-based. Also noted: dose 10 mg/kg, route oral. The following applies: in vivo.
Series [25] relates to Rattus norvegicus. The series can be described thus: Drug level in F344 rat treated with 10 mg/kg, iv CS-1036 administered as single dose assessed as ratio of molar based AUClast by LC-MS/MS method relative to CS-1036. The following applies: in vivo. Format: ADME, organism-based. Also noted: dose 10 mg/kg, route intravenous.

`CC(=O)N1C[C@@H](O)[C@H](O[C@H]2O[C@H](CO)[C@@H](O[C@@H]3O[C@H](C)[C@@H](O)[C@H](O)[C@H]3O)[C@H](O)[C@H]2O)[C@H]1CO`: the Drug metabolism result in [1] and in [2] was “metabolite_detected” throughout.
On to `CC(=O)N1C[C@@H](O)[C@H](O)[C@H]1CO`, for which the Drug metabolism result in the series with Stomach was “metabolite_not_detected”; in series [3], “metabolite_detected”; in series [5], “metabolite_detected”; in [1] it was “metabolite_detected”; in the series with Intestine it was “metabolite_not_detected”; in series [7], “metabolite_detected”. In addition, the Drug excretion in series [4] worked out at 17.8%. Further, the Drug uptake in [6] turned out to be 1.7%.
By bioavailability is commonly meant the share of a dose that reaches the circulation, judged against a reference dose that is usually intravenous. As usually defined, the Ki is a dissociation constant, usually derived from enzyme kinetics or from competition with a known ligand. By Cmax is commonly meant the peak of the concentration-time curve. Consider `OC[C@H]1NC[C@@H](O)[C@@H]1O`, for which the Drug excretion in series [8] came to 2.2%; in [4], 9.7%; in series [18], 5.3%. The same compound returned a bioavailability in [9] of 89%. Further, the Drug uptake in the series on Stomach is less than 1%; in series [11] it was “tde”; in the series with Rattus norvegicus [12], 22.1%; in the series with Rattus norvegicus [13] it was 32.2%; in the series with Rattus norvegicus [15] it was 0.00672%; in the series on Cynomolgus monkey [16] it was 62.5%. For the same compound, the Drug uptake is given as 83.5% in the series on Cynomolgus monkey [17]; 60.8% with Cynomolgus monkey [20]; less than 1% in the series on Intestine; 73.4% with Rattus norvegicus [21]; 49.9% in the series with Rattus norvegicus [22]; 7.1% in series [23]. For the same compound, in the series on Rattus norvegicus [25], the Drug uptake is 0.0172%. In addition, the Drug metabolism entry in series [10], in series [14], in [3], in [5], in series [1] and in series [19] was “metabolite_detected” in each case. Besides, in series [7], the Drug metabolism entry is “metabolite_detected”. The Ki in the series filed under Mus musculus is 392 nM. The compound further registered a Cmax in [24] of less than 300 nM.
